The results in this text go back to ChEMBL document CHEMBL3593165, “Enzymatic synthesis of bile acid derivatives and biological evaluation against Trypanosoma cruzi” (Bioorg Med Chem, 2015).

Calls of active or inactive are those of the source. The calls are words filed in the database; no cut-off is given here.

Assay [1] relates to Trypanosoma cruzi. In words: Antiparasitic activity against Trypanosoma cruzi strain CL Brener epimastigotes at 300 uM after 12 days by ELISA reader. The class given is functional. The gist of the method: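 T. cruzi CL Brener epimastigotes were grown at 28 °C in LIT medium with 10% heat-inactivated FBS, […], streptomycin and penicillin. Cells were seeded at 5 × 10^6 cells/mL with compound (0.14–300 µM, DMSO ≤0.5% v/v final) for 12 days at 28 °C. Benznidazole served as positive control, with drug-free and parasite-free controls. Growth was read daily at 600 nm in three independent assays.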

In assay [2] the test system is Trypanosoma cruzi. In words: Antiparasitic activity against Trypanosoma cruzi strain CL Brener epimastigotes after 12 days by ELISA reader. The class given is functional. The settings on record: 288 h. The gist of the method: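 CL Brener epimastigotes grown at 28 °C in LIT medium with 10% heat-inactivated FBS, hemin, streptomycin and penicillin. Seeded at final 5 × 10^6 cells/mL and exposed to compounds across 0.14–300 µM for 12 days at 28 °C. DMSO vehicle, final ≤0.5% (v/v). Growth read daily at 600 nm. IC50 taken from dose-response curves from three independent assays.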

As for `CCOC(=O)CC[C@@H](C)[C@H]1CC[C@H]2[C@@H]3CC[C@@H]4C[C@H](O)CC[C@]4(C)[C@H]3C[C@H](O)[C@]12C`, in the assay on Trypanosoma cruzi [1], the inhibition entry was “inactive”.
What is called IC50 is the concentration needed to halve the response being measured. As to `C[C@H](CCC(=O)O)[C@H]1CC[C@H]2[C@@H]3[C@H](O)C[C@@H]4C[C@H](O)CC[C@]4(C)[C@H]3CC[C@]12C` [CHENODIOL], half-maximal inhibition in the assay on Trypanosoma cruzi [2] (IC50) required 236 µM. Further, the inhibition entry in the assay on Trypanosoma cruzi [1] was “inactive”.
With `CC(=O)O[C@@H]1CC[C@@]2(C)[C@@H](C1)C[C@@H](OC(C)=O)[C@@H]1[C@@H]2CC[C@]2(C)[C@@H]([C@H](C)CCC(=O)O)CC[C@@H]12`, the IC50 with Trypanosoma cruzi [2] stood at 22.8 µM.
The same measure, in the same setting: in the case of `CCOC(=O)CC[C@@H](C)[C@H]1CC[C@H]2[C@@H]3CC[C@@H]4C[C@H](O)CC[C@]4(C)[C@H]3CC[C@]12C` it was 266 µM.
Regarding `CC(=O)O[C@@H]1CC[C@@]2(C)[C@@H](C1)C[C@@H](O)[C@@H]1[C@@H]2CC[C@]2(C)[C@@H]([C@H](C)CCC(=O)O)CC[C@@H]12`, in the assay on Trypanosoma cruzi [1], the inhibition entry was “inactive”.
Still for that read-out and setting: the same measure for `CCOC(=O)CC[C@@H](C)[C@H]1CC[C@H]2[C@@H]3CC[C@@H]4C[C@H](OC(C)=O)CC[C@]4(C)[C@H]3C[C@H](O)[C@]12C`: “inactive”; for `CCOC(=O)CC[C@@H](C)[C@H]1CC[C@H]2[C@@H]3CC[C@@H]4C[C@H](OC(C)=O)CC[C@]4(C)[C@H]3CC[C@]12C`: “inactive”; for `CCOC(=O)CC[C@@H](C)[C@H]1CC[C@H]2[C@@H]3[C@H](O)C[C@@H]4C[C@H](O)CC[C@]4(C)[C@H]3CC[C@]12C`: “inactive”.
Still for that read-out and setting: the same measure for `CC(=O)O[C@@H]1CC[C@@]2(C)[C@H](CC[C@@H]3[C@@H]2C[C@H](O)[C@]2(C)[C@@H]([C@H](C)CCC(=O)O)CC[C@@H]32)C1`: “inactive”; for `CC(=O)O[C@H]1C[C@H]2[C@@H](CC[C@@H]3C[C@H](O)CC[C@@]32C)[C@@H]2CC[C@H]([C@H](C)CCC(=O)O)[C@@]12C`: “inactive”.
For `CCOC(=O)CC[C@@H](C)[C@H]1CC[C@H]2[C@@H]3[C@H](OC(C)=O)C[C@@H]4C[C@H](O)CC[C@]4(C)[C@H]3CC[C@]12C`, the IC50 in the assay on Trypanosoma cruzi [2] came to 295 µM.
Compound `CCOC(=O)CC[C@@H](C)[C@H]1CC[C@H]2[C@@H]3[C@H](O)C[C@@H]4C[C@H](OC(C)=O)CC[C@]4(C)[C@H]3CC[C@]12C` displayed an IC50 in the assay with Trypanosoma cruzi [2] of 8.6 µM.
